Published values from different studies.
Protocols differ between the studies behind these lines.
Target: Aurora kinase C (AURKC, Homo sapiens, UniProt Q9UQB9)
Sequence (Q9UQB9 1-309, as in one of the studies): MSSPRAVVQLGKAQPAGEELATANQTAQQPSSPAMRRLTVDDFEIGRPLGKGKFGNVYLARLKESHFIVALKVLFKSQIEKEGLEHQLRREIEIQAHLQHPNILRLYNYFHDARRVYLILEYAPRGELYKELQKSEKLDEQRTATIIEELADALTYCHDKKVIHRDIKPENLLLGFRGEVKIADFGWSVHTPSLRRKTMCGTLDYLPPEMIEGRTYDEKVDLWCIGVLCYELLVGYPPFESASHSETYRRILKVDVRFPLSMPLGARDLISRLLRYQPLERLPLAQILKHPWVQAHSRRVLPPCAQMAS

Nc1ncc(-c2nc(N3CCOCC3)nc(N3CCOCC3)n2)c(C(F)F)n1  remaining binding (binding; competition with immobilised ligand; 10 µM): 91%
C#Cc1n[nH]c2c(-c3cn(C(C)c4ccccn4)c(=O)[nH]c3=O)cc(F)cc12 (stereo not shown)  inhibition (enzyme activity; inhibitor; 1 µM): 1.7%
N#CC1(c2ccccn2)CCN(Cc2cc(C(=O)O)c(=O)n3ccccc23)CC1  remaining binding (cell-free assay; competition with immobilised ligand; 1 µM): 94%
COc1cc(Nc2ncc(F)c(Nc3ccc4c(n3)NC(=O)C(C)(C)O4)n2)cc(OC)c1OC  inhibition (binding; competition with immobilised ligand; 10 µM): 95%
Cn1cc(-c2cccc(N3CCc4c(sc5c4CC(C)(C)C5)C3=O)c2CO)cc(Nc2ccncn2)c1=O  inhibition (enzyme activity; inhibitor; 1 µM): 5%
Cn1cncc1[C@](O)(COc1ccc(C#N)cc1-c1ccc(OC(F)(F)F)cc1)c1ccc(C#N)cc1  remaining binding (cell-free assay; competition with immobilised ligand; 1 µM): 100%
O=c1[nH]c2ccccc2n1C1CCN(Cc2ccc(-c3[nH]c4cc5ncnc5cc4nc3-c3ccccc3)cc2)CC1  remaining signal (cell-free assay; 0.5 µM): 96%
COc1ncccc1-c1cnn2ccc(N3CCN(C(=O)OC(C)C)CC3)nc12  remaining binding (binding; competition with immobilised ligand; 1 µM): 56%
CC(C)(C)c1cc(C=C(C#N)C#N)cc(Br)c1O  remaining activity (enzyme activity; inhibitor; 0.5 µM): 87.6%
Cn1cc(-c2cc(F)cc(N3CCn4c(cc5c4CCCC5)C3=O)c2CO)cc(Nc2ccc(N3CCN(C4COC4)CC3)cn2)c1=O  inhibition (enzyme activity; inhibitor; 0.1 µM): 5%
